Reference: ChEMBL document CHEMBL3425480 (J Med Chem, 2015)

Key:
Coxsackievirus B3 [1] = assay: Anticoxsackie activity in CVB3 strain Nancy infected in human HeLa cells assessed as inhibition of virus-induced cytopathic effect after 4 hrs by XTT assay; type: functional, cell-based; details: Enterovirus B, 3 days, in the assay text read “after 3 days” for “after 4 hrs”
How it was run: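 HeLa cells seeded a day ahead (30000/well) in DMEM with L-glutamine, 2% FBS, penicillin/streptomycin. 3-fold serial compound dilutions in triplicate, 1 h preincubation, then CVB3 added at MOI 0.005 IU/cell. Incubated 3 days at 37 °C, 5% CO2. Viability by XTT over 4 h, absorbance of formazan read. EC50 by nonlinear regression of % viability vs log10 concentration.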

Human rhinovirus sp. = assay: Antirhinovirus activity in HRVM infected in H1-HeLa cells assessed as inhibition of virus-induced cytopathic effect after 3 days by Cell-Titer Glo viability assay; type: functional, organism-based; details: 72 h
How it was run: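 H1-HeLa cells in RPMI with 10% heat-inactivated FBS and antibiotics, premixed in batch with HRV1A, HRV14 and HRV16, each at 4× TCID90. Replicate 3-fold serial dilutions in DMSO transferred acoustically (384-well). Incubated three days at 33 °C. Cytopathic effect read as viability by CellTiter-Glo.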

Hepatitis C virus [2] = assay: Antiviral activity in HCV 1b infected in HUH 7-lunet cells after 3 days by Dual-Glo luciferase assay; type: functional, cell-based, Hepacivirus hominis; details: genotype 1b, Huh-7, 72 h
How it was run: (§1)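 Multiplex replicon assay in HUH 7-lunet cells carrying a genotype 1b replicon (I389luc-ubi-neo/NS3-3′/ET) or a 2a JFH-1 replicon (2aLucNeo-25). Cells kept in DMEM with GlutaMAX, 10% non-heat-inactivated FBS, 1 mg/mL G-418 and nonessential amino acids. 1600 cells/well (384-well) given serial dilutions. After three days, Renilla luciferase read by Dual-Glo.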

Hepatitis C virus [3] = assay: Antiviral activity in HCV 2a JFH1 infected in HUH 7-lunet cells after 3 days by Dual-Glo luciferase assay; type: functional, cell-based, Hepacivirus hominis; details: subtype 2a JFH1, Huh-7, 72 h; how it was run: as §1
[4] = Inhibition of PI4K3beta (unknown origin) assessed as hydrolysis of ATP for 60 mins by ADP-Glo kinase assay; parameters: species or system Homo sapiens
How it was run: (§2)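 ADP-Glo lipid kinase assay, 5 μL. Final enzyme: PI4K IIIβ 4 ng/μL, IIIα 2 ng/μL, IIα 2 ng/μL. Substrate PI/PS 50 μM, ATP 100 μM final. Inhibitors from 10 mM DMSO stocks. Run 60 min at 25 °C, ADP by luminescence.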

[5] = Inhibition of PI4K3alpha (unknown origin) assessed as hydrolysis of ATP for 60 mins by ADP-Glo kinase assay; parameters: species or system Homo sapiens; how it was run: as §2
[6] = biological target: Phosphatidylinositol 4-kinase type 2-alpha (Homo sapiens, UniProt Q9BTU6); assay: Inhibition of PI4K2alpha (unknown origin) assessed as hydrolysis of ATP for 60 mins by ADP-Glo kinase assay; how it was run: as §2
Sequence of Phosphatidylinositol 4-kinase type 2-alpha (Q9BTU6 whole entry): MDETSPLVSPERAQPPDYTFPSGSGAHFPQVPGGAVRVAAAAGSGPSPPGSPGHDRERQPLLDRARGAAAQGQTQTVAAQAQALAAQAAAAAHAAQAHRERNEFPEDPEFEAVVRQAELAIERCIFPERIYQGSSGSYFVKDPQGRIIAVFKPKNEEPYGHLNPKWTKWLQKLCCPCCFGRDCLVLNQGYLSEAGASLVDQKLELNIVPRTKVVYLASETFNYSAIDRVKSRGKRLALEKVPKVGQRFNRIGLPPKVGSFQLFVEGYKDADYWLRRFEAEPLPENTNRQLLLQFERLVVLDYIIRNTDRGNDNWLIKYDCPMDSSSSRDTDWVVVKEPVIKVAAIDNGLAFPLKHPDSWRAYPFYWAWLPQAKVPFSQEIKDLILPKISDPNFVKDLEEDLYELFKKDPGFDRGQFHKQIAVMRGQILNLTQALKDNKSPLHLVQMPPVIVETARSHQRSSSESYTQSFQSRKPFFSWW

[7] = Cytotoxicity against human HeLa cells; type: cell-based
Coxsackievirus B3 [8] = assay: Anticoxsackie activity in CVB3 strain Nancy infected in human HeLa cells assessed as inhibition of virus-induced cytopathic effect after 3 days by XTT assay; details: Enterovirus B

Row | EC50 (Hepatitis C virus [2]) [µM] | EC50 (Hepatitis C virus [3]) [µM] | IC50 [4] [µM] | IC50 [5] [µM] | IC50 [6] [µM] | EC50 (Coxsackievirus B3 [8]) [µM] | SMILES | EC50 (Coxsackievirus B3 [1]) [µM] | EC50 (Human rhinovirus sp.) [µM] | CC50 [7] [µM]
1 | 1.03 | > 44 | – | – | – | – | COc1ccc(-c2c(C)nn3c(NCCN4CCOCC4)cc(C)nc23)cc1OC | 3.38 | 2.5 | –
2 | 1.03 | > 44 | 0.07 | 59.5 | > 100 | – | COc1ccc(-c2c(C)nn3c(NCCNC(C)=O)cc(C)nc23)cc1OC | 1.23 | 2.9 | > 50
3 | 1.21 | > 44 | 0.12 | 62.1 | > 100 | – | COc1ccc(-c2c(C)nn3c(NCCNC(=O)C(C)C)cc(C)nc23)cc1OC | 11 | 1.62 | > 50
4 | 0.91 | 42.5 | 0.12 | 29.3 | > 100 | 1.43 | COc1ccc(-c2c(C)nn3c(NCCNS(C)(=O)=O)cc(C)nc23)cc1OC | – | 3 | > 50
5 | 0.96 | > 44 | 0.067 | 29.5 | > 100 | – | COc1ccc(-c2c(C)nn3c(NCCOC(C)=O)cc(C)nc23)cc1OC | 0.86 | 1.38 | > 50
6 | 0.37 | 17.9 | 0.093 | 27.5 | > 100 | – | COc1ccc(-c2c(C)nc3c(NCCN4CCOCC4)ccnn23)cc1OC | 0.5 | 0.88 | > 50
7 | 0.29 | 31.8 | – | 82.7 | > 100 | – | COc1ccc(-c2c(C)nc3c(NCCNC(C)=O)cc(Cl)nn23)cc1OC | 0.75 | 1.09 | > 50
8 | 5.3 | 13.6 | 0.089 | > 100 | > 100 | – | CC(=O)NCCNc1cc(Cl)nn2c(-c3ccc(F)c(C=O)c3)c(C)nc12 | > 50 | 24.3 | > 50
9 | 0.36 | 27.9 | 0.092 | 33.7 | > 100 | – | COc1ccc(-c2c(C)nc3c(NCCNC(C)=O)ccnn23)cc1OC | 0.28 | 2.9 | > 50
10 | 0.21 | 26.5 | 0.083 | > 100 | > 100 | – | COc1ccc(-c2c(C)nc3c(N)cc(Cl)nn23)cc1OC | 0.023 | 0.89 | 1.75

Row | SMILES | EC50 (Hepatitis C virus [2]) [µM] | EC50 (Hepatitis C virus [3]) [µM] | IC50 [4] [µM] | IC50 [5] [µM] | IC50 [6] [µM] | EC50 (Coxsackievirus B3 [8]) [µM] | EC50 (Coxsackievirus B3 [1]) [µM] | EC50 (Human rhinovirus sp.) [µM] | CC50 [7] [µM]
11 | C[C@@]1(O)[C@H](O)[C@@H](CO)O[C@H]1n1ccc2c(N)ncnc21 [BETA-2'-C-METHYL-7-DEAZA-ADENOSINE] | 0.21 | 0.21 | – | – | – | – | – | 5.1 | > 50
